Measured values from different studies.
Compare with care: the assays were run in different laboratories.
Cell line: HepG2
Read-out: cell growth or viability

The IC50 of `CCN(CC)CCCn1cccc1/C=N/NC(=O)Nc1cc2c(Nc3ccc(F)c(Cl)c3)ncnc2cc1OC` is reported as 0.22 µM (MTT; 72 h).
The IC50 of `O=C(/C=C/c1ccc(O)c(O)c1)O[C@@H]1C[C@](O)(C(=O)O)C[C@@H](O)[C@H]1O` is reported as 24.6 µM (WST-1; 48 h).
`C=CCn1c(-c2ccc([N+](=O)[O-])cc2)nc2ccc(C)cc21` has an IC50 of 63.5 µM (MTT).
For `Oc1c(Br)cc(Br)c2cccnc12`, the IC50 was greater than 100 µM (MTT; 48 h).
With `Clc1ccc(Cn2c(-c3ccc(Cl)cc3)nc3ccccc32)cc1` the IC50 was 10.1 µM (MTT).
The IC50 of `OCc1ccc2c(c1C#Cc1ccc(O)cc1)C(c1ccc(O)cc1)(c1ccc(O)cc1)c1cc(O)ccc1-2` is reported as greater than 50 µM (MTT; 48 h).
With `COc1cccc2c1C(=O)c1c(O)c3c(c(O)c1C2=O)C[C@@](O)(C(=O)CO)C[C@@H]3O[C@H]1C[C@H](N)[C@H](O)[C@H](C)O1` the IC50 was 0.12 mg/L (MTT; 48 h).
`COC(=O)CN=c1scc(-c2ccccc2)n1-c1ccccc1OC` has an IC50 of 22.7 µM (MTT; 72 h).
For `COc1cc(-c2nc(OCc3cn(CC(=O)Nc4ccc(C)cc4)nn3)c3ccccc3n2)cc(OC)c1OC`, the IC50 was 13.6 µM (MTT; 72 h).
For `Oc1ncnc2cc(Nc3nc(-c4ccc(Cl)cc4)cs3)ccc12`, the IC50 was 9.36 µM (MTT).
`CC(C)(C)NC(=O)NNC(=O)c1ccc(Nc2nccc(-c3ccccn3)n2)cc1` has an IC50 of greater than 40 µM (MTT).
With `C=CCn1c(-c2ccc(Cl)cc2)nc2ccccc21` the IC50 was 58.9 µM (MTT).
With `O=c1cc(-c2ccc(O)c(O)c2)oc2cc(O)cc(O)c12` the IC50 was 15.2 µM (WST-1; 48 h).
With `CC1=C(O)C(=O)C=C2C1=CC=C1[C@@]2(C)CC[C@@]2(C)[C@@H]3C[C@](C)(C(=O)OCCCOc4ccccc4)CC[C@]3(C)CC[C@]12C` the IC50 was 3.04 µM (MTT; 48 h).
With `O=C(N/N=C/c1cccn1CCCN1CCCCC1)Nc1cc2c(Nc3ccc(F)c(Cl)c3)ncnc2cc1O[C@H]1CCOC1` the IC50 was 0.52 µM (MTT; 72 h).
For `CC1(C)CC[C@]2(C(=O)O)CC[C@]3(C)C(=CC[C@@H]4[C@@]5(C)CC[C@H](O)C(C)(C)[C@@H]5CC[C@]43C)[C@@H]2C1`, the IC50 was greater than 100 µM (MTT; 48 h).
`Cc1ccc2nc(-c3ccc([N+](=O)[O-])cc3)n(Cc3ccccc3)c2c1` has an IC50 of 6.74 µM (MTT).
For `COc1cc2ncnc(Nc3ccc(F)c(Cl)c3)c2cc1NC(=O)N/N=C/c1cccn1CCN1CCCC1`, the IC50 was 0.16 µM (MTT; 72 h).
For `CC(C)C(=O)Nc1ccc([N+](=O)[O-])c(C(F)(F)F)c1`, the IC50 was 2.54 µM (CCK-8; 48 h).
For `CC1=C(O)C(=O)C=C2C1=CC=C1[C@@]2(C)CC[C@@]2(C)[C@@H]3C[C@](C)(C(=O)OCCCCO)CC[C@]3(C)CC[C@]12C`, the IC50 was 0.63 µM (MTT; 48 h).
`CC1=CC(C)(C)N(Cc2ccccc2)c2ccc(O)cc21` gave an IC50 of 20 µM (MTT; 72 h).
`COCCCOC(=O)[C@]1(C)CC[C@]2(C)CC[C@]3(C)C4=CC=C5C(=CC(=O)C(O)=C5C)[C@]4(C)CC[C@@]3(C)[C@@H]2C1` gave an IC50 of 0.94 µM (MTT; 48 h).
With `COc1ccc(-c2cc(-c3ccc4oc(=O)cc(C)c4c3O)nc(N)n2)cc1` the IC50 was greater than 128 mg/L (MTT; 72 h).
The IC50 of `CC1=C(O)C(=O)C=C2C1=CC=C1[C@@]2(C)CC[C@@]2(C)[C@@H]3C[C@](C)(C(=O)OCCCCCCCCO)CC[C@]3(C)CC[C@]12C` is reported as 3.3 µM (MTT; 48 h).
For `c1ccc(-c2ccccn2)nc1`, the IC50 was greater than 50 µM (MTT; 48 h).
The IC50 of `Cc1ccc(NC(=O)NNC(=O)c2ccc(Nc3nccc(-c4cccnc4)n3)cc2)cc1` is reported as greater than 40 µM (MTT; 24 h).
With `CC(=O)O[C@H]1C(=O)[C@@]2(C)[C@H]([C@H](OC(=O)c3ccccc3)[C@]3(O)C[C@H](OC(=O)[C@H](O)[C@@H](NC(=O)c4ccccc4)c4ccccc4)C(C)=C1C3(C)C)[C@]1(OC(C)=O)CO[C@@H]1C[C@@H]2O` the IC50 was 4.75 µM (MTT; 48 h).
For `COc1cc2ncnc(Nc3ccc(F)c(Cl)c3)c2cc1NC(=O)N/N=C/c1cccn1CCN1CCOCC1`, the IC50 was 0.03 µM (MTT; 72 h).
With `O=[N+]([O-])c1ccc(-c2csc(Nc3ccc4c(O)ncnc4c3)n2)cc1` the IC50 was 6.87 µM (MTT).
The IC50 of `COc1cc2ncnc(Nc3ccc(F)c(Cl)c3)c2cc1NC(=O)N/N=C/CN1CCCC1` is reported as 2.48 µM (MTT; 72 h).
With `Oc1ccc(-c2csc(Nc3ccc4c(O)ncnc4c3)n2)cc1` the IC50 was 14.2 µM (MTT).
`COc1cc2ncnc(Nc3ccc(F)c(Cl)c3)c2cc1NC(=O)N/N=C/CN1CCOCC1` gave an IC50 of 4.42 µM (MTT; 72 h).
The IC50 of `Cc1cc(=O)oc2ccc(-c3cc(-c4ccc(Cl)cc4)nc(N)n3)c(O)c12` is reported as 18.1 mg/L (MTT; 72 h).
`c1ccc2[nH]c(-c3ccc4c(c3)OCO4)nc2c1` has an IC50 of greater than 100 µM (MTT; 48 h).
For `CC(C)(C)NC(=O)NNC(=O)c1ccc(Nc2nccc(-c3ccc(Cl)cc3)n2)cc1`, the IC50 was 4.48 µM (MTT).
`Oc1ccc(Br)cc1-c1nc2ccccc2[nH]1` has an IC50 of 8.94 µM (MTT; 48 h).
`CCN(CC)CCn1cccc1/C=N/NC(=O)Nc1cc2c(Nc3ccc(F)c(Cl)c3)ncnc2cc1OC` gave an IC50 of 1.62 µM (MTT; 72 h).
`COc1cccc2c1C(=O)c1c(O)c3c(c(O)c1C2=O)C[C@@](O)(C(=O)CO)C[C@@H]3O[C@H]1C[C@H](N)[C@H](O)[C@H](C)O1` has an IC50 of 3.6 µM (MTT; 24 h).
The IC50 of `O=[N+]([O-])c1cccc(-c2nc3ccccc3[nH]2)c1` is reported as 39 µM (MTT; 48 h).
`CCN(CC)CCCn1cccc1/C=N/NC(=O)Nc1cc2c(Nc3ccc(F)c(Cl)c3)ncnc2cc1O[C@H]1CCOC1` gave an IC50 of 0.71 µM (MTT; 72 h).
`Nc1nc(-c2ccc(NC(=O)c3ccc(Cl)c(Cl)c3)cc2F)c[nH]1` gave an IC50 of 16.9 µM (XTT; 24 h).
